Results from ChEMBL document CHEMBL1649460, “Integron mobilization unit as a source of mobility of antibiotic resistance genes” (2009).
≈ marks a conversion by molar mass, not a printed value.

What was measured:
Enterobacter cloacae [1] = experiment: Antimicrobial activity against Enterobacter cloacae CHE-2 harboring blaGES-5 and blaSHV-5 gene by agar dilution method; format: functional
Method in brief: (§1)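 MICs by agar dilution, with β-lactams tested alone. Colistin was the exception, read by Etest strip. Results interpreted according to CLSI guidelines.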

Escherichia coli [2] = experiment: Antimicrobial activity against Escherichia coli J53 harboring pCHE-A plasmid expressing blaGES-5 gene by agar dilution method; format: functional
Escherichia coli [3] = experiment: Antimicrobial activity against Escherichia coli J53 harboring pCHE-B plasmid expressing blaSHV-5 gene by agar dilution method; format: functional
Escherichia coli [4] = experiment: Antimicrobial activity against Escherichia coli J53 by agar dilution method; format: functional; method in brief: as §1
Pseudomonas aeruginosa [5] = experiment: Antimicrobial activity against Pseudomonas aeruginosa PU21 by agar dilution method; format: functional; method in brief: as §1
Enterobacter cloacae [6] = experiment: Antimicrobial activity against Enterobacter cloacae CHE-2 harboring blaGES-5 and blaSHV-5 gene by agar dilution in presence of beta-lactamase inhibitor clavulanic acid; format: functional
Method in brief: (§2)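 Agar dilution MICs of β-lactams, each tested with clavulanic acid held at a fixed 4 µg/ml. Results interpreted according to CLSI guidelines.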

Escherichia coli [7] = experiment: Antimicrobial activity against Escherichia coli J53 harboring pCHE-A plasmid expressing blaGES-5 gene by agar dilution in presence of beta-lactamase inhibitor clavulanic acid
Escherichia coli [8] = experiment: Antimicrobial activity against Escherichia coli J53 harboring pCHE-B plasmid expressing blaSHV-5 gene by agar dilution in presence of beta-lactamase inhibitor clavulanic acid
Escherichia coli [9] = experiment: Antimicrobial activity against Escherichia coli J53 by agar dilution in presence of beta-lactamase inhibitor clavulanic acid
Pseudomonas aeruginosa [10] = experiment: Antimicrobial activity against Pseudomonas aeruginosa PU21 by agar dilution in presence of beta-lactamase inhibitor clavulanic acid; format: functional; method in brief: as §2
Pseudomonas aeruginosa [11] = experiment: Antimicrobial activity against Pseudomonas aeruginosa PU21 harboring pCHE-A plasmid expressing blaGES-5 gene by agar dilution method; format: functional
Method in brief: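 Natural plasmid pCHE-A was electrotransformed into electrocompetent P. aeruginosa PU21, and transformants were selected on agar with ticarcillin 100 µg/ml. MICs by agar dilution, with β-lactams tested alone; colistin by Etest. Interpreted per CLSI.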

Pseudomonas aeruginosa [12] = experiment: Antimicrobial activity against Pseudomonas aeruginosa PU21 harboring pCHE-A plasmid expressing blaGES-5 gene by agar dilution in presence of beta-lactamase inhibitor clavulanic acid; format: functional
Method in brief: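 MICs by agar dilution. Beta-lactams tested alone and with clavulanic acid held at a fixed 4 µg/ml. Results were interpreted against CLSI guidelines.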

Structure (SMILES) | MIC (Enterobacter cloacae [1]) | MIC (Escherichia coli [2]) | MIC (Escherichia coli [3]) | MIC (Escherichia coli [4]) | MIC (Pseudomonas aeruginosa [5]) | MIC (Enterobacter cloacae [6]) | MIC (Escherichia coli [7]) | MIC (Escherichia coli [8]) | MIC (Escherichia coli [9]) | MIC (Pseudomonas aeruginosa [10]) | MIC (Pseudomonas aeruginosa [11]) | MIC (Pseudomonas aeruginosa [12])
CC1(C)S[C@@H]2[C@H](NC(=O)[C@H](N)c3ccc(O)cc3)C(=O)N2[C@H]1C(=O)O [AMOXICILLIN] | > 512 µg/mL | > 512 µg/mL | > 512 µg/mL | 2 µg/mL (≈ 5.47 µM) | > 512 µg/mL | > 256 µg/mL | 16 µg/mL | 4 µg/mL | 2 µg/mL | > 512 µg/mL |  | 
CO[C@@]1(NC(=O)Cc2cccs2)C(=O)N2C(C(=O)O)=C(COC(N)=O)CS[C@@H]21 [CEFOXITIN] | > 512 µg/mL | 128 µg/mL (≈ 299 µM) | 4 µg/mL (≈ 9.36 µM) | 4 µg/mL (≈ 9.36 µM) | > 512 µg/mL |  |  |  |  |  |  | 
CC(C)(O/N=C(\C(=O)N[C@@H]1C(=O)N2C(C(=O)[O-])=C(C[n+]3ccccc3)CS[C@H]12)c1csc(N)n1)C(=O)O [CEFTAZIDIME] | > 512 µg/mL | 128 µg/mL (≈ 234 µM) | 256 µg/mL (≈ 468 µM) | 0.06 µg/mL (≈ 0.11 µM) | 1 µg/mL (≈ 1.83 µM) | 256 µg/mL | 16 µg/mL | 4 µg/mL | 0.06 µg/mL | 1 µg/mL | 256 µg/mL (≈ 468 µM) | 64 µg/mL
C[C@@H](O)[C@H]1C(=O)N2C(C(=O)O)=C(S[C@@H]3CN[C@H](C(=O)Nc4cccc(C(=O)O)c4)C3)[C@H](C)[C@H]12 [ERTAPENEM] | > 32 µg/mL | 0.12 µg/mL (≈ 0.252 µM) | 0.06 µg/mL (≈ 0.126 µM) | 0.03 µg/mL (≈ 0.0631 µM) | 8 µg/mL (≈ 16.8 µM) |  |  |  |  |  | > 32 µg/mL | 
C[C@@H](O)[C@H]1C(=O)N2C(C(=O)O)=C(SCCNC=N)C[C@H]12 [IMIPENEM ANHYDROUS] | > 32 µg/mL | 1 µg/mL (≈ 3.34 µM) | 0.06 µg/mL (≈ 0.2 µM) |  | 2 µg/mL (≈ 6.68 µM) |  |  |  |  |  | 16 µg/mL (≈ 53.4 µM) | 
C[C@@H](O)[C@H]1C(=O)N2C(C(=O)O)=C(S[C@@H]3CN[C@H](C(=O)N(C)C)C3)[C@H](C)[C@H]12 [MEROPENEM] | > 32 µg/mL | 0.25 µg/mL (≈ 0.652 µM) | 0.06 µg/mL (≈ 0.156 µM) | 0.03 µg/mL (≈ 0.0782 µM) | 0.5 µg/mL (≈ 1.3 µM) |  |  |  |  |  | > 32 µg/mL | 
